In ChEMBL document CHEMBL5344428, “Discovery, Crystallographic Studies, and Mechanistic Investigations of Novel Phenylalanine Derivatives Bearing a Quinazolin-4-one Scaffold as Potent HIV Capsid Modulators” (J Med Chem, 2023):

Tests used:
[1] = Selectivity index, ratio of CC50 for cytotoxicity against human MT4 cells to EC50 for antiviral activity against HIV2 ROD infected in human MT4 cells; assay type: toxicity, cell-based; conditions: read-out: Ratio CC50/EC50
Outline: (§1)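 SI is CC50 divided by EC50. CC50 comes from MTT viability of uninfected MT-4 cells. EC50 comes from MTT-read protection of MT-4 cells infected with HIV-1 IIIB or HIV-2 ROD. Each value was run in at least triplicate.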

[2] = Cytotoxicity against human MT4 cells assessed as reduction in cell viability; assay type: toxicity, cell-based
Outline: (§2)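 Uninfected MT-4 cells were exposed to compound, and viability was read by the MTT method. […] Each value was run in at least triplicate and averaged from at least three independent experiments.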

[3] = system: Human immunodeficiency virus 2; assay: Antiviral activity against HIV-2 ROD infected in human MT4 cells assessed as protection against virus induced cytopathic effect; assay type: functional, organism-based; conditions: Human immunodeficiency virus 2, ROD
Outline: (§3)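 MT-4 cells were infected with HIV-1 IIIB or HIV-2 ROD, and cell viability was read by MTT. […] Each value was run in at least triplicate and averaged from at least three independent experiments.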

[4] = Selectivity index, ratio of CC50 for cytotoxicity against human MT4 cells to EC50 for antiviral activity against HIV1 IIIB infected in human MT4 cells; assay type: toxicity, cell-based; conditions: read-out: Ratio CC50/EC50; outline: as §1
[5] = Selectivity ratio of EC50 for antiviral activity against HIV1 IIIB infected in human MT4 cells to EC50 for antiviral activity against HIV2 ROD infected in human MT4 cells; assay type: toxicity, cell-based
Outline: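 Ratio is EC50 against HIV-1 IIIB divided by EC50 against HIV-2 ROD. Both EC50 values come from MTT-read protection of infected MT-4 cells.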

[6] = system: Human immunodeficiency virus 1; assay: Antiviral activity against HIV-1 IIIB infected in human MT4 cells assessed as protection against virus induced cytopathic effect; assay type: functional, organism-based; conditions: Human immunodeficiency virus 1, IIIB; outline: as §3
[7] = system: Human immunodeficiency virus 2; assay: Antiviral activity against HIV2 ROD infected in human MT4 cells assessed as reduction in virus induced cytopathic effect measured after 5 days by MTT assay; assay type: functional, organism-based; conditions: Human immunodeficiency virus 2, ROD, MT4, 120 h; outline: as §3
[8] = system: Human immunodeficiency virus 1; assay: Antiviral activity against HIV1 IIIB infected in human MT4 cells assessed as reduction in virus induced cytopathic effect measured after 5 days by MTT assay; assay type: functional, organism-based; conditions: Human immunodeficiency virus 1, IIIB, MT4, 120 h; outline: as §3
[9] = Cytotoxicity against human MT4 cells assessed as reduction in cell viability incubated for 5 days by MTT assay; assay type: toxicity, cell-based; conditions: MT4 cells, time 5 day; outline: as §2

Compound | selectivity ratio [1] | CC50 [2] [µM] | EC50 [3] [µM] | selectivity ratio [4] | Ratio EC50 [5] | EC50 [6] [µM] | EC50 [7] [µM] | EC50 [8] [µM] | CC50 at 120 h [9] [µM]
COc1ccc(N(C)C(=O)[C@H](Cc2cc(F)cc(F)c2)NC(=O)CN2CCN(S(=O)(=O)c3cccc([N+](=O)[O-])c3)CC2)cc1 | 493 | 83.9 | 0.17 | 56.3 | 8.76 | 1.49 |  |  | 
COc1ccc(N(C)C(=O)[C@H](Cc2cc(F)cc(F)c2)NC(=O)CN2CCN(S(=O)(=O)c3ccc([N+](=O)[O-])cc3)CC2)cc1 | 30.9 | 14.8 | 0.48 | 14.7 | 2.1 | 1.01 |  |  | 
COc1ccc(N(C)C(=O)[C@H](Cc2cc(F)cc(F)c2)NC(=O)CN2CCN(S(=O)(=O)c3ccc(F)cc3)CC2)cc1 | 53.3 | 19.2 | 0.36 | 24.3 | 2.19 | 0.79 |  |  | 
COc1ccc(N(C)C(=O)[C@H](Cc2cc(F)cc(F)c2)NC(=O)CN(Cc2ccc(C#N)cc2)C(=O)Cc2ccc(B3OC(C)(C)C(C)(C)O3)cc2)cc1 | 3 |  |  | 3 | 1.09 |  | 16.2 | 17.7 | 52.4
COC(=O)CCSc1nnc([C@H](Cc2ccccc2)NC(=O)Cc2c(C)[nH]c3ccccc23)n1-c1ccc(OC)cc1 | > 11 |  |  | > 19 | 0.59 |  | 19.2 | 11.4 | > 214
COc1ccc(N(C)C(=O)[C@H](Cc2ccccc2)NC(=O)CN2CCN(C(=O)Cc3c[nH]c4ccccc34)CC2=O)cc1 | 23 |  |  | 7.51 | 3.06 |  | 4.89 | 15 | 112
COc1ccc(N(C)C(=O)[C@H](Cc2cc(F)cc(F)c2)NC(=O)CN2CCN(C(=O)Cc3c[nH]c4ccccc34)CC2=O)cc1 | 3.28 |  |  | 1.97 | 1.67 |  | 17.6 | 29.4 | 57.8
COc1ccc(N(C)C(=O)[C@H](Cc2cc(F)cc(F)c2)NC(=O)Cn2ccc(N)cc2=O)cc1 | > 17.1 |  |  | > 49.6 | 0.34 |  | 15.6 | 5.36 | > 266
COc1ccc(N(C)C(=O)[C@H](Cc2ccccc2)NC(=O)CN2CCN(C(=O)Cc3c[nH]c4ccc(OC)cc34)CC2=O)cc1 | 6.15 |  |  | 7.15 | 0.86 |  | 16.9 | 14.6 | 104
COc1ccc(N(C)C(=O)[C@H](Cc2cc(F)cc(F)c2)NC(=O)CN(Cc2ccc(F)cc2)C(=O)Cc2c[nH]c3ccc(Br)cc23)cc1 | < 1 |  |  | 6 | < 0.16 |  | > 17.8 | 2.93 | 17.8
COc1ccc(N(C)C(=O)[C@H](Cc2ccccc2)NC(=O)CN2CCN(C(=O)Cc3c(C)[nH]c4ccccc34)CC2=O)cc1 | 13.9 |  |  | 7.73 | 1.84 |  | 7.74 | 14.3 | 108
COc1ccc(-n2c([C@H](Cc3ccccc3)NC(=O)CN3CCN(S(=O)(=O)c4ccc(N)cc4)CC3)nc3cc(Cl)ccc3c2=O)cc1 | > 1740 |  |  | > 291 | 6.1 |  | 0.1 | 0.61 | > 178
COC(=O)c1ccc(C(=O)Nc2ccn(CC(=O)N[C@@H](Cc3ccccc3)C(=O)N(C)c3ccc(OC)cc3)c(=O)c2)cc1 | 6.31 |  |  | 5.04 | 1.25 |  | 15.2 | 19.1 | 96.2
COc1ccc(-n2c(SCc3ncccn3)nnc2[C@H](Cc2ccccc2)NC(=O)Cc2c(C)[nH]c3ccccc23)cc1 | 14 |  |  | 58 | 0.24 |  | 7.43 | 1.81 | 106
COc1ccc(-n2c(SCc3ccccn3)nnc2[C@H](Cc2ccccc2)NC(=O)Cc2c(C)[nH]c3ccccc23)cc1 | 6 |  |  | 9 | 0.63 |  | 4.16 | 2.61 | 24.2
